Reference: ChEMBL document CHEMBL5230171, “Expanding the structure-activity relationships of alkynyl diphenylurea scaffold as promising antibacterial agents” (RSC Med Chem, 2023)
Converted amounts (≈) assume the structure as drawn. The source made the active and inactive calls. No cut-off for these calls is given here.

Tests used:
[1] = test system: Staphylococcus aureus; test: Antibacterial activity against vancomycin resistant Staphylococcus aureus 12 assessed as inhibition of bacterial growth at 0.5 ug/ml incubated for 18 to 20 hrs by CLSI protocol based broth microdilution method; format: functional, organism-based; details: dose 0.5 µg/ml, time 18-20 hrs
[2] = test system: Staphylococcus aureus; test: Antibacterial activity against methicillin sensitive Staphylococcus aureus 6538 assessed as inhibition of bacterial growth at 0.5 ug/ml incubated for 18 to 20 hrs by CLSI protocol based broth microdilution method; format: functional, organism-based; details: dose 0.5 µg/ml, time 18-20 hrs
Outline: (§1)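 Staphylococcal and E. coli strains were diluted from a 0.5 McFarland suspension in cation-adjusted Mueller Hinton broth to ~5 × 10^5 CFU mL−1. They were incubated with serial dilutions of test agent in broth microdilution, and the MIC was recorded.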

[3] = test system: Staphylococcus aureus; test: Antibacterial activity against methicillin sensitive Staphylococcus aureus 107 assessed as inhibition of bacterial growth at 0.5 ug/ml incubated for 18 to 20 hrs by CLSI protocol based broth microdilution method; format: functional, organism-based; details: dose 0.5 µg/ml, time 18-20 hrs; outline: as §1
[4] = test system: Staphylococcus aureus; test: Antibacterial activity against methicillin resistant Staphylococcus aureus 386 assessed as inhibition of bacterial growth at 0.5 ug/ml incubated for 18 to 20 hrs by CLSI protocol based broth microdilution method; format: functional, organism-based; details: dose 0.5 µg/ml, time 18-20 hrs
[5] = test system: Staphylococcus aureus; test: Antibacterial activity against methicillin resistant Staphylococcus aureus 123 assessed as inhibition of bacterial growth at 0.5 ug/ml incubated for 18 to 20 hrs by CLSI protocol based broth microdilution method; format: functional, organism-based; details: dose 0.5 µg/ml, time 18-20 hrs
[6] = test system: Staphylococcus aureus; test: Antibacterial activity against methicillin resistant Staphylococcus aureus 119 assessed as inhibition of bacterial growth at 0.5 ug/ml incubated for 18 to 20 hrs by CLSI protocol based broth microdilution method; format: functional, organism-based; details: dose 0.5 µg/ml, time 18-20 hrs
[7] = test system: Staphylococcus aureus; test: Antibacterial activity against vancomycin resistant Staphylococcus aureus 9 assessed as inhibition of bacterial growth at 0.5 ug/ml incubated for 18 to 20 hrs by CLSI protocol based broth microdilution method; format: functional, organism-based; details: dose 0.5 µg/ml, time 18-20 hrs
[8] = test system: Staphylococcus aureus; test: Antibacterial activity against methicillin resistant Staphylococcus aureus 384 assessed as inhibition of bacterial growth at 0.5 ug/ml incubated for 18 to 20 hrs by CLSI protocol based broth microdilution method; format: functional, organism-based; details: dose 0.5 µg/ml, time 18-20 hrs
[9] = test system: Staphylococcus aureus; test: Antibacterial activity against vancomycin resistant Staphylococcus aureus 10 assessed as inhibition of bacterial growth at 0.5 ug/ml incubated for 18 to 20 hrs by CLSI protocol based broth microdilution method; format: functional, organism-based; details: dose 0.5 µg/ml, time 18-20 hrs
[10] = test system: Staphylococcus aureus; test: Antibacterial activity against methicillin resistant Staphylococcus aureus 385 assessed as inhibition of bacterial growth at 0.5 ug/ml incubated for 18 to 20 hrs by CLSI protocol based broth microdilution method; format: functional, organism-based; details: dose 0.5 µg/ml, time 18-20 hrs
[11] = test system: Staphylococcus aureus; test: Antibacterial activity against methicillin resistant Staphylococcus aureus NRS384 USA300 assessed as inhibition of bacterial growth incubated for 18 to 20 hrs by CLSI protocol based broth microdilution method; format: functional; details: time 18-20 hrs
Outline: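 Broth microdilution against staphylococcal clinical isolates. Each strain was prepared as a 0.5 McFarland suspension and diluted in cation-adjusted Mueller Hinton broth to ~5 × 10^5 CFU mL−1. Serial dilutions of test agents in DMSO stock were incubated with the bacteria, and the MIC was recorded.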

[12] = test system: Staphylococcus aureus; test: Post antibiotic effect against methicillin resistant Staphylococcus aureus NRS384 USA300 assessed as time required for 1 log10 increase in CFU at 5 times of MIC incubated for 2 hrs followed by replacement with drug free medium and measured after 18-24 hrs; format: functional
Outline: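 MRSA USA300 at ~10^6 CFU mL−1 was exposed for 2 h to 5× MIC of test agent, with vancomycin or DMSO as controls. Drug was removed by 1:1000 dilution in fresh TSB. Cultures were incubated at 37 °C with 180 rpm shaking and sampled hourly for 8 h, with viable counts on MSA read after 18–24 h. PAE = T − C, where T and C are the times for a 1 log10 rise in the test and control cultures.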

[13] = Cytotoxicity against human HaCaT cells assessed as tolerance by measuring cell viability at 64 ug/ml incubated for 24 hrs by MTS assay relative to control; format: toxicity, cell-based; details: at 64 µg/mL, read-out: Activity
Outline: (§2)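 Vero or HaCaT cells were exposed to 32, 64 and 128 μg mL−1 compound in triplicate for 24 h at 37 °C, 5% CO2, with a DMSO control. MTS was then added for 4 h and OD490 read. Analysis used two-way ANOVA with Dunnett's post hoc test (p < 0.05).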

[14] = test system: Vero; test: Cytotoxicity against African green monkey Vero cells assessed as reduction in cell viability at 64 ug/ml incubated for 24 hrs by MTS assay; format: toxicity, cell-based; details: chlorocebus sabaeus, dose 64 µg/ml; outline: as §2

Row | SMILES | Activity [1] | Activity [2] | Activity [3] | Activity [4] | Activity [5] | Activity [6] | Activity [7] | Activity [8] | Activity [9] | Activity [10] | MIC ([11]; read-out: MIC) | Time [12] | MIC [11] | viability at 24 h, 64 ug/ml [13] | Activity [14]
1 | C/C(=N\NC(=N)N)c1ccc(NC(=O)Nc2ccc(C#CC(O)CC(C)C)cc2)cc1 (stereo unspecified) | Active | Active | Active | Active | Active | Active | Active | Active | Active | Active |  |  |  |  | 
2 | CC(=O)NC[C@H]1CN(c2ccc(N3CCOCC3)c(F)c2)C(=O)O1 | Active | Active | Active | Active | Active | Active | Active | Active | Active | Active |  |  |  |  | 
3 | C/C(=N\NC(=N)N)c1ccc(NC(=O)Nc2ccc(C#CC3CCCCC3)cc2)cc1 |  |  |  |  |  |  |  |  |  |  | 4000 µg/mL (≈ 9600 µM) |  |  |  | 
4 | CN[C@H](CC(C)C)C(=O)N[C@H]1C(=O)N[C@@H](CC(N)=O)C(=O)N[C@H]2C(=O)N[C@H]3C(=O)N[C@H](C(=O)N[C@H](C(=O)O)c4cc(O)cc(O)c4-c4cc3ccc4O)[C@H](O)c3ccc(c(Cl)c3)Oc3cc2cc(c3O[C@@H]2O[C@H](CO)[C@@H](O)[C@H](O)[C@H]2O[C@H]2C[C@](C)(N)[C@H](O)[C@H](C)O2)Oc2ccc(cc2Cl)[C@H]1O [VANCOMYCIN] | Active | Active | Active | Active | Active | Active | Active | Active | Active | Active |  | 4 h |  |  | 
5 | C/C(=N\NC(=N)N)c1ccc(NC(=O)Nc2ccc(C#CC3CCCC3)cc2)cc1 | Active | Active | Active | Active | Active | Active | Active | Active | Active | Active |  |  | 2 µg/mL (≈ 4.97 µM) | 100% | Non-Toxic
6 | C/C(=N\NC(=N)N)c1ccc(NC(=O)Nc2ccc(C#CC(C)(C)C)cc2)cc1 | Active | Active | Active | Active | Active | Active | Active | Active | Active | Active | 0.5 µg/mL (≈ 1.28 µM) |  |  |  | 
